The results in this text go back to ChEMBL document CHEMBL3046951, “Volatile constituents from the leaves of Callicarpa japonica Thunb. and their antibacterial activities” (2004).

Common to all, as to format: functional
Assay [1] concerns Salmonella typhimurium. Kind of assay: Antimicrobial activity against Salmonella enterica subsp. enterica serovar Typhimurium ATCC 14028 assessed as growth inhibition rate at 215.04 mg/l after 72 hr by spectrophotometry. The settings on record: ATCC 14028, 72 h, read-out: GI. In short, it runs like this:
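Salmonella Typhimurium ATCC 14028 grown in nutrient broth at 30 °C, precultured 24 h, then subcultured 1:100 for 18 h before testing. Single volatile compounds (>95% pure) were added. OD was read every 24 h over 72 h in a Bioscreen C, with 10% Tween 80 as the comparison control.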

Assay [2] deals with Escherichia coli. In words: Antimicrobial activity against Escherichia coli O157:H7 ATCC 43894 assessed as growth inhibition rate at 107.52 mg/l after 72 hr by spectrophotometry. The settings on record: O157:H7 ATCC 43894, 72 h, read-out: GI.
Assay [3] relates to Escherichia coli. In words: Antimicrobial activity against Escherichia coli O157:H7 ATCC 43894 assessed as growth inhibition rate at 6.12 mg/l after 72 hr by spectrophotometry. The settings on record: O157:H7 ATCC 43894, 72 h, read-out: GI.
Assay [4] relates to Staphylococcus aureus. In words: Antimicrobial activity against Staphylococcus aureus ATCC 25923 assessed as growth inhibition rate at 215.04 mg/l after 72 hr by spectrophotometry. The conditions noted are these: ATCC 25923, 72 h, read-out: GI.
For assay [5], the system named is Staphylococcus aureus. In words: Antimicrobial activity against Staphylococcus aureus ATCC 25923 assessed as growth inhibition rate at 61.12 mg/l after 72 hr by spectrophotometry. The conditions noted are these: ATCC 25923, 72 h, read-out: GI.
Assay [6] concerns Vibrio parahaemolyticus. In words: Antimicrobial activity against Vibrio parahaemolyticus ATCC 33844 assessed as growth inhibition rate at 247 mg/l after 72 hr by spectrophotometry. The conditions noted are these: ATCC 33844, 72 h, read-out: GI.
For assay [7], the system named is Bacillus cereus. In words: Antimicrobial activity against Bacillus cereus ATCC 11778 assessed as growth inhibition rate at 6.12 mg/l after 72 hr by spectrophotometry. The conditions noted are these: ATCC 11778, 72 h, read-out: GI. In short, it runs like this: (§1)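 Pure volatile compounds (purity >95%; one at 90%) were tested against B. cereus ATCC 11778. The strain was grown at 30 °C in nutrient broth for 24 h, then subcultured for 18 h. Optical density was read in a Bioscreen C every 24 h for 72 h, with 10% Tween 80 as the control.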

The test system of assay [8] is Vibrio parahaemolyticus. Kind of assay: Antimicrobial activity against Vibrio parahaemolyticus ATCC 33844 assessed as growth inhibition rate at 215.04 mg/l after 72 hr by spectrophotometry. The settings on record: ATCC 33844, 72 h, read-out: GI.
The test system of assay [9] is Vibrio parahaemolyticus. In words: Antimicrobial activity against Vibrio parahaemolyticus ATCC 33844 assessed as growth inhibition rate at 21.52 mg/l after 72 hr by spectrophotometry. The settings on record: ATCC 33844, 72 h, read-out: GI.
For assay [10], the system named is Listeria monocytogenes. In words: Antimicrobial activity against Listeria monocytogenes ATCC 19111 assessed as growth inhibition rate at 43 mg/l after 72 hr by spectrophotometry. The settings on record: ATCC 19111, 72 h, read-out: GI. In short, it runs like this:
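L. monocytogenes was grown at 30 °C in tryptic soy broth, subcultured for 18 h, and exposed to pure volatile compounds (>95% purity). Growth was followed by Bioscreen C optical density every 24 h for 72 h against a 10% Tween 80 control.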

In assay [11] the test system is Bacillus cereus. Kind of assay: Antimicrobial activity against Bacillus cereus ATCC 11778 assessed as growth inhibition rate at 247 mg/l after 72 hr by spectrophotometry. The conditions noted are these: ATCC 11778, 72 h, read-out: GI. In short, it runs like this: as §1

Turning to `CCC/C=C/C=O`, the values for the inhibition of growth at 215.04 µg/mL in assay [1], in [4] and in [8] were 99.4%, 100% and 99.8%, respectively. For the same compound, the inhibition of growth at 107.52 µg/mL in [2] came out at 89.9%. The inhibition of growth at 6.12 µg/mL stood at 7.3% in assay [3] and 90.5% in assay [7]. Moreover, the inhibition of growth at 61.12 µg/mL in assay [5] is 72.6%. The inhibition of growth at 247 µg/mL came out at 100% in assay [6] and 98.8% in assay [11]. In addition, the inhibition of growth at 21.52 µg/mL in [9] amounted to 99.6%. Also, in assay [10], the inhibition of growth at 43 µg/mL was 45.3%.
